Active and inactive are the calls of the source. The calls are words filed in the database; no cut-off is given here.
Tests used:
A549 [1] = experiment: Inhibition of TNFalpha-induced IKKbeta-mediated NF-kappaB activity in human A549 cells at 10 uM after 2 hrs followed by TNFalpha addition for 7 hrs by ONE-Glo Luciferase reporter based luminescence assay; type: cell-based
Method in brief: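 A549 luciferase cells grown 5 passages without TNFα then 2 passages with or without 5 ng/mL TNFα; 50,000 per well overnight; 10 µM compound 2 h; then 20 ng/mL TNFα 7 h; PrestoBlue 10 min (560ex/590em) viability; ONE-Glo 10 min, luminescence 1000 ms.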

A549 [2] = experiment: Inhibition of TNFalpha-induced IKKbeta-mediated NF-kappaB activity in human A549 cells at 10 uM after 2 hrs followed by TNFalpha addition for 7 hrs by ONE-Glo Luciferase reporter based luminescence assay
[3] = target: T1, Inhibitor of nuclear factor kappa-B kinase subunit beta (Homo sapiens) (UniProt O14920); experiment: Inhibition of IKKbeta in human MDA-MB-231 cells assessed as reduction in IkappaBalpha phosphorylation by Western blot analysis; type: cell-based
T1 sequence (whole entry): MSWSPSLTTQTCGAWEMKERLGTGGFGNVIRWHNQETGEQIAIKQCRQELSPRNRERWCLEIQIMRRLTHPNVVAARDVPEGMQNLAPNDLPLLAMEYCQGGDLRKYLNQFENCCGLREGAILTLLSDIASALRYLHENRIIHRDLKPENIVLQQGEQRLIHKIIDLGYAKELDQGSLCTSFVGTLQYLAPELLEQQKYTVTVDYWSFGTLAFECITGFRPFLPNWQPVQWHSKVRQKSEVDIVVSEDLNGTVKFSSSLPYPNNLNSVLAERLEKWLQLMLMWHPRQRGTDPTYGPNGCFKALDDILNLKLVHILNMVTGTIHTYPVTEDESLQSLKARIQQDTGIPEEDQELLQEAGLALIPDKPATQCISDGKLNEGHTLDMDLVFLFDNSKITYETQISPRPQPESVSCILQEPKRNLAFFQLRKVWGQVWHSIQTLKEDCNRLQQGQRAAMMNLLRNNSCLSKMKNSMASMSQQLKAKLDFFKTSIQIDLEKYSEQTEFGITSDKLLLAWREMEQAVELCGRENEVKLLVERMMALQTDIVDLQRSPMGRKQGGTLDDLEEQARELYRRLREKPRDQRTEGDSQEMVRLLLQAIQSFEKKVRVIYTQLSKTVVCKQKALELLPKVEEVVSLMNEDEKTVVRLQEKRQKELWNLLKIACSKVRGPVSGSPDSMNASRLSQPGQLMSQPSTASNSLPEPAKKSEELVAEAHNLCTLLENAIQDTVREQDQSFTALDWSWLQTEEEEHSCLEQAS
Method in brief: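 MDA-MB-231 cytoplasmic fractions: swelling 30 min on ice in HEPES/KCl/EDTA/DTT buffer with inhibitors, 1.25% NP-40, centrifuged; lysates on 4-20% gels, PVDF, anti-phospho-IκBα and anti-IκBα, tubulin or GAPDH loading control, ECL detection.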

HeLa [4] = experiment: Induction of apoptosis in human HeLa cells assessed as PARP cleavage after 24 to 48 hrs by Western blot analysis; type: functional, cell-based
Method in brief: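 Cells collected with media and trypsinized pellet combined, lysed in RIPA buffer (pH 8.0), 4-20% SDS-PAGE, Western blot with anti-PARP to detect cleavage; HeLa timepoint 48 h.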

MDA-MB-231 [5] = experiment: Cytotoxicity against human MDA-MB-231 cells assessed as cell growth inhibition at 0.039 to 40 uM by presto blue dye based plate reader method; type: functional
HeLa [6] = experiment: Anticlonogenic activity against human HeLa cells assessed as inhibition of colony formation after 2 to 7 days by crystal violet staining; type: functional, cell-based
Method in brief: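 HeLa cells seeded at 500-1000 per well, grown 24 h, drug-treated 48 h at 37°C (DMSO control), then fresh medium for 7 days; methanol fixed 15 min, 0.1% crystal violet 30 min at room temperature, colonies over 50 cells counted.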

[7] = target: T1, Inhibitor of nuclear factor kappa-B kinase subunit beta (Homo sapiens); experiment: Inhibition of IKKbeta in human MIAPaCa2 cells assessed as reduction in IkappaBalpha phosphorylation at 10 to 20 uM by Western blot analysis; type: cell-based; conditions: MIA PaCa-2
MDA-MB-231 [8] = experiment: Cytotoxicity against human MDA-MB-231 cells assessed as cell growth inhibition after 3 days by presto blue dye based plate reader method; type: functional
Method in brief: (§1)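 Cells in DMEM high glucose/10% FBS (A2780 in RPMI/10% FBS), 4,000 per well, overnight, then 40 to 0.039 µM or vehicle, 24, 48, 72 h at 37°C, 5% CO2; PrestoBlue 15 min, fluorescence 560ex/590em; growth as 100×[(T−Tz)/(C−Tz)] per NCI algorithm.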

HeLa [9] = experiment: Cytotoxicity against human HeLa cells expressing GFP assessed as cell growth inhibition after 3 days by presto blue dye based plate reader method; type: functional; conditions: 72 h; method in brief: as §1
A2780 = experiment: Cytotoxicity against human A2780 cells assessed as cell growth inhibition after 3 days by presto blue dye based plate reader method; type: functional; conditions: A2780, 72 h; method in brief: as §1
[10] = Cytotoxicity against human MIAPaCa2 cells assessed as cell growth inhibition after 3 days by presto blue dye based plate reader method; type: functional; conditions: MIA PaCa-2, 72 h; method in brief: as §1
SW480 = experiment: Cytotoxicity against human SW480 cells assessed as cell growth inhibition after 3 days by presto blue dye based plate reader method; type: functional; conditions: SW480, 72 h
serum albumin [11] = target: T2, serum albumin (Homo sapiens, UniProt P02768); experiment: Binding affinity to human serum albumin assessed as half life by MS analysis; type: ADME
T2 sequence (P02768 whole entry): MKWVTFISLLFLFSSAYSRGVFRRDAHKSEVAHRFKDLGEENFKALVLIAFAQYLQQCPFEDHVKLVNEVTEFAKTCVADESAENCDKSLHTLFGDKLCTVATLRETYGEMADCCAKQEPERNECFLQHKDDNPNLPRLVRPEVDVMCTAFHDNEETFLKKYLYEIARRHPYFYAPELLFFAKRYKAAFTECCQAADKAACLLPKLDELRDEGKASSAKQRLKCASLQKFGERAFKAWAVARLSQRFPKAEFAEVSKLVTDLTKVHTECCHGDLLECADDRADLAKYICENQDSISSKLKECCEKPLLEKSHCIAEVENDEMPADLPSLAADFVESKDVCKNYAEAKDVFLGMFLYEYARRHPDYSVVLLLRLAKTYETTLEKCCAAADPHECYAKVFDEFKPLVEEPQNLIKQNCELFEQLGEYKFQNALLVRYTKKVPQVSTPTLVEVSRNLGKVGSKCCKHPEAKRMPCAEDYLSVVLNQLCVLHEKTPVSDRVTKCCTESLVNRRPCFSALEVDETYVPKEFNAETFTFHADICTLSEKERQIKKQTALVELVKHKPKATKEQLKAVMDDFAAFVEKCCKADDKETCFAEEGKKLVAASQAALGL

serum albumin [12] = target: T2, serum albumin; experiment: Binding affinity to human serum albumin assessed as half life by HPLC analysis; type: ADME
Homo sapiens = species: Homo sapiens; experiment: Covalent inhibition of C-terminus truncated NF-kappaB p65 L15V/P180S/F309S/A439V/V462M mutant (unknown origin) at 10 uM after 1 hr by rhodamine azide dye based SDS-PAGE method
Method in brief: (§2)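 Purified IKKβ or p65 (250 ng in 200 µL) incubated 1 h with 10 µM alkyne probe; click reaction 1 h with 0.1 mM 5-TAMRA azide, 1 mM TCEP, 1 mM CuSO4, 0.1 mM TBTA; methanol precipitation, pellet in SDS buffer, 4-20% SDS-PAGE, fluorescence gel scanning.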

[13] = target: T1, Inhibitor of nuclear factor kappa-B kinase subunit beta (Homo sapiens); experiment: Covalent inhibition of IKKbeta (unknown origin) at 10 uM after 1 hr by rhodamine azide dye based SDS-PAGE method; method in brief: as §2

Question: For C=C1CC(c2ccc(F)cc2)OC1=O (stereo not drawn), which inhibition (A549 [1]) is on record?
Answer: 25%

Question: Which inhibition (A549 [2]) does the source give for C=C(CC1(O)C(=O)Nc2ccccc21)C(=O)OC (stereo not drawn) here?
Answer: Active

Question: And the inhibition [3]?
Answer: Active

Question: What does the source list for CC1CC2(OC1=O)C(=O)Nc1ccccc12 (stereo not drawn)?
Answer: Activity (HeLa [4]): inactive; growth inhibition (GI) (MDA-MB-231 [5]): inactive; inhibition (A549 [2]): 5%; inhibition [3]: inactive; inhibition (HeLa [6]): inactive; inhibition [7]: inactive; growth inhibition (GI) (MDA-MB-231 [8]): inactive

Question: Which results are given for C=CC(=O)N1CCC[C@@H](n2nc(-c3ccc(Oc4ccccc4)cc3)c3c(N)ncnc32)C1 [IBRUTINIB]?
Answer: IC50 (HeLa [9]): 16.8 µM; EC50 (A2780): 20.1 µM; IC50 [10]: 16.6 µM; IC50 (SW480): 25.6 µM

Question: For C=C1CC2(OC1=O)C(=O)Nc1ccc(I)cc12 (stereo not drawn), which EC50 (A2780) is on record?
Answer: 2.2 µM

Question: For C=C1CC(c2c(OC)ccc3ccccc23)OC1=O (stereo not drawn), which inhibition (A549 [1]) is on record?
Answer: Active

Question: With O=C(Nc1ccc(Br)cc1)Nc1ccc2nc(-c3ccco3)c(-c3ccco3)nc2c1 as the compound, how does the “growth inhibition (GI)” value (MDA-MB-231 [8]) read?
Answer: Active

Question: Which “growth inhibition (GI)” value (MDA-MB-231 [8]) does the source give for N#Cc1c(C2CCNCC2)cc(-c2c(O)cccc2OCC2CC2)nc1N here?
Answer: Active

Question: For C=C1CC2(OC1=O)C(=O)N(Cc1ccccc1)c1ccccc12 (stereo not drawn), which EC50 (A2780) is on record?
Answer: 2.7 µM

Question: With C=C1CC(c2ccccn2)OC1=O (stereo not drawn) as the compound, how does the inhibition (A549 [1]) read?
Answer: < 25%

Question: With NC(=O)Nc1sc(-c2ccc(F)cc2)cc1C(N)=O as the compound, how does the “growth inhibition (GI)” value (MDA-MB-231 [8]) read?
Answer: Active

Question: Which EC50 (A2780) does the source give for C=C1CC2(OC1=O)C(=O)Nc1ccc(OC)cc12 (stereo not drawn) here?
Answer: 3.1 µM

Question: For C=C1CC(c2cccc(C(F)(F)F)c2)OC1=O (stereo not drawn), which inhibition (A549 [1]) is on record?
Answer: 25%

Question: With CCC(=O)N1CCC[C@@H](n2nc(-c3ccc(Oc4ccccc4)cc3)c3c(N)ncnc32)C1 as the compound, how does the IC50 (HeLa [9]) read?
Answer: 15.1 µM

Question: What about the EC50 (A2780) of the same compound?
Answer: 15.2 µM

Question: What about the IC50 [10] of the same compound?
Answer: 8.2 µM

Question: What about the IC50 (SW480) of the same compound?
Answer: 13.4 µM

Question: Which inhibition (A549 [1]) does the source give for C=C1CC(c2ccc(OC)cc2)OC1=O (stereo not drawn) here?
Answer: 25%

Question: What does the source list for C=C1C(=O)O[C@@H]2C3O[C@]3(C)CC/C=C(\C)CC[C@@H]12 (stereo partly drawn)?
Answer: IC50 (HeLa [9]): 5.7 µM; EC50 (A2780): 12.9 µM; half-life (serum albumin [11]): 37 min; inhibition (A549 [2]): > 95%; half-life (serum albumin [12]): 66 min; IC50 [10]: 9.8 µM; IC50 (SW480): 15.3 µM

Question: Which EC50 (A2780) does the source give for C=C1CC2(OC1=O)C(=O)N(C)c1ccccc12 (stereo not drawn) here?
Answer: 3.9 µM

Question: Which inhibition (A549 [1]) does the source give for C=C1CC(c2ccc(OC)c(OC)c2)OC1=O (stereo not drawn) here?
Answer: 25%

Question: With C=C1CC(c2ccc3ccccc3c2)OC1=O (stereo not drawn) as the compound, how does the inhibition (A549 [1]) read?
Answer: 50%

Question: With C=C1CC(c2cccc(OCc3ccccc3)c2)OC1=O (stereo not drawn) as the compound, how does the inhibition (A549 [1]) read?
Answer: 25%

Question: For C=C1CC(c2cccc(Br)n2)OC1=O (stereo not drawn), which inhibition (A549 [1]) is on record?
Answer: 50%

Question: For C=C1CC(c2cccc3ccccc23)OC1=O (stereo not drawn), which inhibition (A549 [1]) is on record?
Answer: 50%

Question: Which inhibition (A549 [1]) does the source give for C=C1CC(c2ccc(OCc3ccccc3)cc2)OC1=O (stereo not drawn) here?
Answer: 25%

Question: For Cc1ccc(C)c2c1NC(=O)C21CC(C)C(=O)O1 (stereo not drawn), which IC50 (HeLa [9]) is on record?
Answer: > 100 µM

Question: What about the EC50 (A2780) of the same compound?
Answer: > 100 µM

Question: And the IC50 [10]?
Answer: > 100 µM

Question: What about the IC50 (SW480) of the same compound?
Answer: > 100 µM

Question: For C/C1=C\CC[C@@]2(C)O[C@H]2[C@H]2OC(=O)C(C)[C@@H]2CC1 (stereo partly drawn), which IC50 (HeLa [9]) is on record?
Answer: 66.1 µM

Question: And the EC50 (A2780)?
Answer: > 100 µM

Question: What about the inhibition (A549 [2]) of the same compound?
Answer: 20%

Question: What about the IC50 [10] of the same compound?
Answer: 84.3 µM

Question: And the IC50 (SW480)?
Answer: > 100 µM

Question: Which EC50 (A2780) does the source give for C#CCCN1C(=O)C2(CC(=C)C(=O)O2)c2ccccc21 (stereo not drawn) here?
Answer: 5.5 µM

Question: What about the inhibition (Homo sapiens) of the same compound?
Answer: Active

Question: What about the inhibition [13] of the same compound?
Answer: Active

Question: What about the inhibition (A549 [1]) of the same compound?
Answer: 75%

Question: For C=C1CC2(OC1=O)C(=O)Nc1c([N+](=O)[O-])cc(Br)cc12 (stereo not drawn), which EC50 (A2780) is on record?
Answer: 2 µM

Question: For C=C1CC(c2ccnc3ccccc23)OC1=O (stereo not drawn), which inhibition (A549 [1]) is on record?
Answer: inactive

Question: For C=C1C(=O)OC2(C(=O)Nc3ccccc32)C1c1ccccc1 (stereo not drawn), which EC50 (A2780) is on record?
Answer: 3.8 µM

Question: Which inhibition (A549 [1]) does the source give for C=C1CC(c2ccc(OC)c(OCc3ccccc3)c2)OC1=O (stereo not drawn) here?
Answer: 25%

Question: With C=C1CC(c2ccc(C3CC(=C)C(=O)O3)cc2)OC1=O (stereo not drawn) as the compound, how does the inhibition (A549 [1]) read?
Answer: Active

Question: For C=C1CC(c2c(OCc3ccccc3)ccc3ccccc23)OC1=O (stereo not drawn), which inhibition (A549 [1]) is on record?
Answer: < 25%

Question: Which inhibition (A549 [1]) does the source give for C=C1CC(c2ccccc2)OC1=O (stereo not drawn) here?
Answer: 25%

Question: For C=C1CC(c2cccc(OC)c2)OC1=O (stereo not drawn), which inhibition (A549 [1]) is on record?
Answer: 25%
